Experimental data published in PMC8451076 (International Journal of Nanomedicine, 2021).
Where a name gives a salt, the structure may show the parent alone. Read-outs that look alike come from different tables or passages of the source.

Assays:
[1] = Solubility of BBR in supersaturated aqueous solutions; assay type: physicochemical; conditions: water, thermodynamic from solid
Method in brief: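 Supersaturated aqueous preparations, each at 10 mg/mL BBR, were sonicated 1 h and centrifuged at 16,000 rpm for 10 min. BBR in the supernatant was quantified by LC-MS. n = 6.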

[2] = assay type: physicochemical
Method in brief: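 Test material containing 10 mg BBR was enclosed in a blank capsule and run in a rotating-basket tester at 50 rpm and 37 ± 0.5°C. Medium was 900 mL HCl buffer (2.0 g NaCl, pH 1.2; sampled 5–90 min) or 0.2 M sodium phosphate (pH 6.8; sampled 2.5 min–6 h). Samples were 0.22-μm filtered and centrifuged, then BBR was quantified by LC-MS. n = 6.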

[3] = Transportation of BBR across MDCK-MDR1 cell monolayer; assay type: in vitro ADME, canine; conditions: dog
Method in brief: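 MDCK-MDR1 cells were grown in DMEM/10% FBS/15 mM HEPES and seeded on polycarbonate Transwells (2×10^5 cells/mL) until TEER exceeded 500 Ω·cm2. Cells were equilibrated 20 min in HBSS (pH 7.2). BBR (final 10 μg/mL) was added apical or basolateral, and both sides were sampled after 2 or 4 h for LC-MS/MS. Papp = ΔQ/(Δt·A·C0), with A 0.33 cm2.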

[4] = Metabolism stability of BBR in intestinal S9; assay type: in vitro ADME; conditions: mouse, intestinal S9, pH 7.4
Method in brief: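 Mouse intestinal S9 (2 mg/mL) plus test material (BBR final 10 μg/mL) in 50 mM Tris-HCl pH 7.4 was preincubated 5 min at 37°C, then started with NADPH (1 mg/mL). After 0.5 or 1 h, reactions were stopped with equal-volume chilled methanol containing carbamazepine internal standard and centrifuged. Residual BBR and demethylberberine were measured by LC-MS/MS.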

[5] = cited from earlier work; for oral bioavailability: purified constituents of TCMs
Caco-2 cells = assay: Uptake of BBR in Caco-2 cells with endocytosis inhibitors; assay type: cell-based, human; conditions: Nnps containing 10 μg/mL BBR, 4 h, indomethacin 100 μg/mL, chlorpromazine 10 μg/mL, cytochalasin D 5 μM

## COc1ccc2cc3[n+](cc2c1OC)CCc1cc2c(cc1-3)OCO2 [BBR, berberine hydrochloride]
[1]
  solubility at 1 h: ~3700 µg/mL
[2]; artificial gastric juice (pH 1.2), 15 min
  dissolution rate of BBR: 7.5%
[2]; artificial gastric juice (pH 1.2), end point
  dissolution rate of BBR: 35.3%
[2]; artificial intestinal juice (pH 6.8), 15 min
  dissolution rate of BBR: 1.8%
[2]; artificial intestinal juice (pH 6.8), end point 6 h
  dissolution rate of BBR: 60.9%
[3]
  Papp at 10 μg/mL: < 1 ×10⁻⁶ cm/s
[4]
  half-life at 10 μg/mL: 2.48 h
[5]; oral
  bioavailability of oral BBR: 0.36%
  fraction of BBR excreted directly with feces after oral administration: approximately 56%
  intestinal elimination of the oral dose: 43.5%
[5]
  oral bioavailability: less than 5%

## CN(C)CCCN1c2ccccc2Sc2ccc(Cl)cc21 [Chlorpromazine, chlorpromazine]
Caco-2 cells
  effect of endocytosis inhibitor on uptake of BBR carried by the Nnps: promoted the uptake

## COc1ccc2c(c1)c(CC(=O)O)c(C)n2C(=O)c1ccc(Cl)cc1 [Indomethacin, indomethacin]
Caco-2 cells
  effect of endocytosis inhibitor on uptake of BBR carried by the Nnps: significantly reduced

## CC(C)=CCC[C@](C)(O[C@@H]1O[C@H](CO[C@@H]2OC[C@H](O)[C@H](O)[C@H]2O)[C@@H](O)[C@H](O)[C@H]1O)[C@H]1CC[C@]2(C)[C@@H]1[C@H](O)C[C@@H]1[C@@]3(C)CC[C@H](O[C@@H]4O[C@H](CO)[C@@H](O)[C@H](O)[C@H]4O[C@@H]4O[C@H](CO)[C@@H](O)[C@H](O)[C@H]4O)C(C)(C)[C@@H]3CC[C@]12C [Rb2, ginsenoside Rb2]
[5]
  oral bioavailability: less than 5%

## CC(C)=CCC[C@](C)(O[C@@H]1O[C@H](CO[C@@H]2OC[C@@H](O)[C@H](O)[C@H]2O)[C@@H](O)[C@H](O)[C@H]1O)[C@H]1CC[C@]2(C)[C@@H]1[C@H](O)C[C@@H]1[C@@]3(C)CC[C@H](O[C@@H]4O[C@H](CO)[C@@H](O)[C@H](O)[C@H]4O[C@@H]4O[C@H](CO)[C@@H](O)[C@H](O)[C@H]4O)C(C)(C)[C@@H]3CC[C@]12C [Rb3, ginsenoside Rb3]
[5]
  oral bioavailability: less than 5%

## CC(C)(O)[C@@H]1CC[C@](C)([C@H]2[C@@H](O)C[C@@]3(C)[C@@H]4C[C@H](O[C@@H]5O[C@H](CO)[C@@H](O)[C@H](O)[C@H]5O)[C@H]5C(C)(C)[C@@H](O[C@@H]6OC[C@@H](O)[C@H](O)[C@H]6O)CC[C@@]56C[C@@]46CC[C@]23C)O1 [astragaloside IV]
[5]
  oral bioavailability: less than 5%

## O=C(O)[C@H]1O[C@@H](Oc2cc3oc(-c4ccccc4)cc(=O)c3c(O)c2O)[C@H](O)[C@@H](O)[C@@H]1O [baicalin]
[5]
  oral bioavailability: less than 5%

## COc1cc(/C=C/C(=O)CC(=O)/C=C/c2ccc(O)c(OC)c2)ccc1O [curcumin]
[5]
  oral bioavailability: less than 5%

## C=C1[C@@H](C)[C@H]2[C@H](Cc3ccccc3)NC(=O)[C@]23[C@H](OC(C)=O)/C=C/[C@@](C)(O)C(=O)[C@@H](C)C/C=C/[C@H]3[C@@H]1O [cytochalasin D]
Caco-2 cells
  effect of endocytosis inhibitor on uptake of BBR carried by the Nnps: promoted the uptake

## CC(C)=CCC[C@](C)(O[C@@H]1O[C@H](CO[C@@H]2O[C@H](CO)[C@@H](O)[C@H](O)[C@H]2O)[C@@H](O)[C@H](O)[C@H]1O)[C@H]1CC[C@]2(C)[C@@H]1[C@H](O)C[C@@H]1[C@@]3(C)CC[C@H](O[C@@H]4O[C@H](CO)[C@@H](O)[C@H](O)[C@H]4O[C@@H]4O[C@H](CO)[C@@H](O)[C@H](O)[C@H]4O)C(C)(C)[C@@H]3CC[C@]12C [ginsenoside Rb1]
[5]
  oral bioavailability: less than 5%

## CC1(C)[C@@H](O[C@H]2O[C@H](C(=O)O)[C@@H](O)[C@H](O)[C@H]2O[C@@H]2O[C@H](C(=O)O)[C@@H](O)[C@H](O)[C@H]2O)CC[C@]2(C)[C@H]3C(=O)C=C4[C@@H]5C[C@@](C)(C(=O)O)CC[C@]5(C)CC[C@@]4(C)[C@]3(C)CC[C@@H]12 [glycyrrhizin]
[5]
  oral bioavailability: less than 5%

## Cc1coc2c1C(=O)C(=O)c1c-2ccc2c1CCCC2(C)C [tanshinone IIA]
[5]
  oral bioavailability: less than 5%
